Assay [1] concerns the target T1, Isocitrate lyase 1 (Mycobacterium tuberculosis (strain CDC 1551 / Oshkosh)) (UniProt P9WKK6).
T1 sequence (whole entry): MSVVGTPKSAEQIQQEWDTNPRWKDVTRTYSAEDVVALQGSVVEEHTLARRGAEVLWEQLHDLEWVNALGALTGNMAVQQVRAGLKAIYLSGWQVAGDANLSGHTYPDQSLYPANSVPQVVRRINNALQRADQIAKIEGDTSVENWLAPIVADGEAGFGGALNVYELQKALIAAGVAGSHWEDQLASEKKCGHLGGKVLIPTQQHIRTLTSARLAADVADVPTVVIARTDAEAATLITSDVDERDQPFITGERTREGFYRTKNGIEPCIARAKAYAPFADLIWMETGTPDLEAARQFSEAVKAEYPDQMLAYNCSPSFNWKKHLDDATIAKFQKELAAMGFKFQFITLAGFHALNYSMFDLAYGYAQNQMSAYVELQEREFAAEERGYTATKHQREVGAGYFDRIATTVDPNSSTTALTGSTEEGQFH
As to the kind of experiment: Binding affinity to Mycobacterium tuberculosis ICL1 expressed in Escherichia coli BL21(DE3) assessed as increase in melting temperature at 1 mM in presence of MgCl2 by SYPRO orange dye based fluorescence assay.

In assay [2] the target is T1, Isocitrate lyase 1 (Mycobacterium tuberculosis (strain CDC 1551 / Oshkosh)). Nature of the assay: Inhibition of Mycobacterium tuberculosis ICL1 expressed in Escherichia coli BL21(DE3) at 100 uM using DL-isocitrate as substrate incubated for 25 mins in presence of MgCl2 by 1H NMR method. The method, boiled down:
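Direct 1H NMR time course at 500 MHz, 300 K, with excitation-sculpting water suppression. Sample: 190 nM ICL1, 1 mM DL-isocitrate, 5 mM MgCl2, 100 μM inhibitor, 50 mM Tris-D11 pH 7.5 in 90% H2O/10% D2O. Substrate consumption and product formation are tracked directly. Initial rates come from linear fits up to 20% turnover. Run in triplicate.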

Assay [3] deals with T2, Isocitrate lyase 1 (Mycobacterium tuberculosis (strain CDC 1551 / Oshkosh), UniProt P9WKK6).
T2 sequence (P9WKK6 whole entry): T1 sequence (whole entry)
As to the kind of experiment: Inhibition of Mycobacterium tuberculosis ICL1 expressed in Escherichia coli BL21(DE3) using DL-isocitrate as substrate incubated for 25 mins in presence of MgCl2 by 1H NMR method. The method, boiled down: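 1H NMR assay at 500 MHz, 300 K, water-suppressed spectra recorded over time. Sample: 190 nM ICL1, 1 mM DL-isocitrate, 5 mM MgCl2, varying inhibitor concentrations, 50 mM Tris/Tris-D11 pH 7.5 in 90% H2O/10% D2O. Initial rates from linear fits up to 20% turnover; IC50 from a 3-parameter sigmoid fit. Triplicate measurements, errors given as SD.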

The target of assay [4] is T1, Isocitrate lyase 1 (Mycobacterium tuberculosis (strain CDC 1551 / Oshkosh)). Nature of the assay: Binding affinity to Mycobacterium tuberculosis ICL1 expressed in Escherichia coli BL21(DE3) assessed as melting temperature at 1 mM in presence of MgCl2 by SYPRO orange dye based fluorescence assay (reference value: 43 degC).
Assay [5] concerns the target T2, Isocitrate lyase 1. Nature of the assay: Inhibition of Mycobacterium tuberculosis ICL1.

Structures are written as SMILES. Calls of active or inactive are those of the source. No cut-off for these calls is given here. Where a SMILES comes first, the peptide text is derived from it. The star is where a group is joined. Cbz = O=C(OCc1ccccc1)*

As to `O=C(Cc1ccc2cccnc2c1)c1ccc(O)cc1O`, the ΔTm in assay [1] was more than 0.5 °C. On to `COc1ccc(OCC(=O)c2c(O)cc(O)cc2O)cc1`, for which the ΔTm in assay [1] is more than 0.5 °C. The same measure, in the same setting: with `O=C(O)C1=CC=C(COc2ccc3ccc(=O)oc3c2)C1` the figure was more than 0.5 °C. On to `COc1ccc(C(=O)COC(=O)c2oc3ccc(OC)cc3c2C)c(OC)c1`, for which, in assay [2], the inhibition entry was “inactive”.

On to `CC(C)C(NC(=O)OCc1ccccc1)C(=O)NCC(=O)NC(Cc1c[nH]c2ccccc12)C(=O)O` (stereo not drawn) (Cbz-Val-Gly-Trp-OH; configuration not given here), for which, in assay [1], the ΔTm is more than 0.5 °C. Take `O=C(O)CC[N+](=O)[O-]`: the inhibition entry in assay [2] was “Active”. Moreover, in assay [3], the IC50 stood at 14.7 µM. Also, in assay [4], the Tm is 40.9 °C. Take `CC(Oc1ccc2c3c(c(=O)oc2c1)CCC3)C(=O)NCC1CCC(C(=O)O)CC1` (stereo not given): the ΔTm in assay [1] was more than 0.5 °C. As for `O=C(O)COc1ccc(C(=O)Cc2ccc3c(c2)OCCCO3)c(O)c1`, the ΔTm in assay [1] was more than 0.5 °C.

As for `NC(Cc1c[nH]c2ccccc12)C(=O)NCc1ccco1` (stereo not given), the ΔTm in assay [1] is more than 0.5 °C. In the case of `Cc1ccc(C(=O)CC(=O)c2ccco2)c(O)c1`, in assay [1], the ΔTm is more than 0.5 °C.

`CCCc1cc(C(=O)Cc2cc3ccccc3o2)c(O)cc1O`: in assay [1], the ΔTm is more than 0.5 °C. On the same count and under the same terms, as for `COc1ccc(O)c(C(=O)CC(=O)c2ccccc2)c1`, the figure is more than 0.5 °C.

Consider `CCCCCCc1cc(C(=O)Cc2cc3ccccc3o2)c(O)cc1O`, for which the inhibition entry in assay [2] is “inactive”. In the case of `NC(CC(=O)O)c1cccnc1` (stereo not given), in assay [1], the ΔTm was more than 0.5 °C. Regarding `CCOC(=O)c1cc2cc(CC(=O)c3ccc(OC)cc3O)ccc2o1`, in assay [2], the inhibition result was “inactive”. Turning to `O=C(COc1ccccc1Br)c1ccc(O)cc1O`, the ΔTm in assay [1] was more than 0.5 °C. As to `CCOC(=O)c1ccc(CC(=O)c2oc3cc(O)ccc3c2C)o1`, in assay [2], the inhibition entry is “Active”. Also, the IC50 in assay [3] is more than 100 µM. Further, the ΔTm in assay [1] was more than 0.5 °C. With `COc1ccc2oc(C(=O)OCC(=O)c3ccc(C)s3)c(C)c2c1`, the inhibition result in assay [2] was “inactive”.

With `CCCc1cc(C(=O)Cc2cc3ccccc3o2)c(O)cc1OC`, in assay [2], the inhibition result was “inactive”.

In the case of `CCOC(=O)c1oc2ccc(CC(=O)c3c(C)cc(O)cc3O)cc2c1C`, the inhibition result in assay [2] is “inactive”.

Turning to `COc1cc(OC)c(C(=O)COC(=O)c2oc3ccccc3c2C)c(OC)c1`, the inhibition result in assay [2] was “inactive”.

For `O=C(O)CNC(=O)c1ccc(NC(=O)/C(=C/c2ccccc2)NC(=O)c2ccccc2)cc1`, the ΔTm in assay [1] was more than 0.5 °C. On to `COC(=O)/C=C/C(=O)c1ccc(OC)cc1`, for which the inhibition result in assay [2] was “inactive”. In addition, the IC50 in assay [3] is 250 µM; in assay [5] it was 30.9 µM. The Tm in assay [4] was determined as 37.6 °C. Turning to `Nc1ccc([C@H](O)[C@@H](N)CO)cc1`, the ΔTm in assay [1] was more than 0.5 °C. Consider `O=C(O)C(=O)CBr` [BROMOPYRUVATE], for which the inhibition entry in assay [2] is “Active”. Also, the IC50 in assay [3] was found to be 17.5 µM. Moreover, the Tm in assay [4] is 52.5 °C.

Turning to `C=C(CC(=O)O)C(=O)O` [ITACONATE], the inhibition entry in assay [2] is “Active”. In assay [3], the IC50 was determined as 29.4 µM. Further, in assay [4], the Tm is 53.3 °C. `CCCCc1cc(C(=O)Cc2cc3ccccc3o2)c(O)cc1O`: in assay [2], the inhibition entry was “inactive”. As to `CCc1cc(C(=O)Cc2cc3ccccc3o2)c(O)cc1OC`, in assay [2], the inhibition entry is “inactive”. Turning to `COc1ccc(CC(=O)Nc2ccc(O)cc2C(=O)O)cc1`, the ΔTm in assay [1] was more than 0.5 °C. For `CCOC(=O)c1cc2cc(CC(=O)c3ccc(O)cc3O)ccc2o1`, in assay [2], the inhibition entry is “Active”. In assay [3], the IC50 was more than 100 µM. For the same compound, in assay [1], the ΔTm is more than 0.5 °C. For `CC(C)[C@H](NC(=O)COc1ccc(C(=O)COc2ccccc2)c(O)c1)C(=O)O`, the ΔTm in assay [1] is more than 0.5 °C. With `Nc1ccc(C(=O)CC(=O)Nc2cc(C(=O)O)cc(C(=O)O)c2)cc1`, the ΔTm in assay [1] was more than 0.5 °C.

Values taken from ChEMBL document CHEMBL4257464, “Development of NMR and thermal shift assays for the evaluation of Mycobacterium tuberculosis isocitrate lyase inhibitors” (Medchemcomm, 2017).
